m5-HT2A agonist: mouse HTR2A agonism via beta-arrestin recruitment. CHO-K1 mHTR2A beta-arrestin complementation, luminescence; percent of 30 µM serotonin response. 0.66% of 360,000 active. AID 624169. activation, % at 7.6 µM;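 active means activation above a run cutoff, the mean activation of all tested compounds plus 3 SD, cut at about 14% in these data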
MIN6 prolif: MIN6 beta-cell proliferation induction; proliferation, % at 10 µM; AID 2380; 0.29% of 330,000 active; MIN6 cells proliferation, ATPlite luminescence, 48 h; cells starved in 0.2% serum; 100% = growth in 10% serum;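 active means compounds whose signal lies at least 3.5 SD above the mean of all wells on their plate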
SR-BI DiI inh: blocks mouse SR-BI lipid uptake from DiI-HDL; Q61009; ldlA[mSR-BI] CHO cells, DiI-HDL uptake fluorescence, 3 h; inhibition, % at 12.5 µM; 0.96% of 320,000 active; AID 488896;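 active means mean replicate inhibition of at least 70% and a set share of replicates each scoring 70 or more; inconclusive means meets just one of the two criteria; inactive means fails both criteria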
Target sequence (Q61009 whole entry, looked up): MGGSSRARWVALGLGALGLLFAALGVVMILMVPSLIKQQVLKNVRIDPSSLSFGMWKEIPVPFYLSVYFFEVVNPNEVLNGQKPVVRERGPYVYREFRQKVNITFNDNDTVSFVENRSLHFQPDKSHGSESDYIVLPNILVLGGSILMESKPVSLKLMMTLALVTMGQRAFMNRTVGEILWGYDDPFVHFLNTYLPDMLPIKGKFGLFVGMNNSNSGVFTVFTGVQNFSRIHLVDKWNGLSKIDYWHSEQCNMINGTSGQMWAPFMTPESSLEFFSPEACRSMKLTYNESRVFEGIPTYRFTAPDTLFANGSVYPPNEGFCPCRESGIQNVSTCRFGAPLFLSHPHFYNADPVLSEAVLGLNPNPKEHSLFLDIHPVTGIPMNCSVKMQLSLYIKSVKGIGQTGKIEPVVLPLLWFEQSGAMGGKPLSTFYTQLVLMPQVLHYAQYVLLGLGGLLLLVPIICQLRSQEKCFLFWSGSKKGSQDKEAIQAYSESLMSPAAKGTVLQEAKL
Calb FLC: C. albicans growth modulation with fluconazole. C. albicans CaCi-2 + fluconazole, Alamar Blue growth, 48 h. growth inhibition, % (concentration not given with the values). 0.57% of 300,000 active;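 active means growth inhibition above about 58% in most replicates, limit read from the data, passing the limit was not always enough; inconclusive means exactly half the replicates above a set limit; inactive means most replicates below a set limit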;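 further: all wells also contain fluconazole at 8 µg/ml as a sub-toxic cotreatment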
SR-BI DiI-HDL act: activators of SR-BI mediated HDL lipid uptake | CHO ldlA[mSR-BI] cells, DiI-HDL uptake fluorescence, 3 h; 100 = double the neutral-control signal | activation, % at 12.5 µM | 0.096% of 320,000 active | AID 504775;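 active means mean replicate activation of at least 60% and every replicate at or above 60%; inconclusive means mean or all-replicate condition met, but not both; inactive means mean below 60% and not all replicates reaching 60%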
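Material: SR-BI-overexpressing, LDLR-lacking CHO cells; schedule: compound exposure 3 h, 37 °C; reagent: DiI-labelled HDL at 10 µg/mL final; technique: bottom-read fluorescence, 550/595 nm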
Insulin prom up: MIN6 insulin promoter up-regulation; z-score at 5 µM; MIN6 insulin promoter-GFP reporter, high-content imaging; stronger effect = higher value; 0.3% of 190,000 active;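 active means z-score above 3 at 5 µM with at least 500 cells counted in the well; inconclusive means wells under 500 cells, flagged as cytotoxic or low count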
Large screens that a line does not name were inactive. A selection: hits, their analogues and other compounds. The true share with any hit is near 2.4%.

CCNc1nc(NCC)nc(N(C#N)CCOc2ccccc2)n1	none
COc1ccc(-n2cccc2/C=C2\C(=N)N3N=C(C(C)C)SC3=NC2=O)cc1	Calb FLC 98
Cc1ccc(S(=O)(=O)NCC(=O)NCC(=O)NCCc2ccc(Cl)cc2)cc1C	none (no result: MIN6 prolif, SR-BI DiI inh, Calb FLC, SR-BI DiI-HDL act, Insulin prom up)
Cc1ccc(-n2[nH]c(C)c(/C=N/NC(=O)c3ccc(O)cc3O)c2=O)cc1	SR-BI DiI inh 137 (no result: Insulin prom up)
O=C(NNC(=O)c1ccccc1O)c1ccc(Cl)cc1	SR-BI DiI inh 88 (no result: Insulin prom up)
CCC(C)NC(=O)c1cc2c(=O)n(CC)c3ccccc3c2s1 (configuration not stated)	SR-BI DiI inh 74 (no result: Insulin prom up)
CC(=O)c1cccc(NC(=S)NCCc2ccc(Cl)cc2)c1	SR-BI DiI inh 76
Cc1csc2ncnc(NCCc3ccccn3)c12	Calb FLC 98
Cc1cccc2cc(CNCC3CCCO3)c(Cl)nc12 (configuration not stated)	Calb FLC 98.8 (no result: Insulin prom up)
Cc1cccc(OCC(=O)Nc2ccc3c(c2)nc(CCN2CCN(c4ccccn4)CC2)n3C)c1	SR-BI DiI inh 73 (no result: Insulin prom up)
CCn1c(Cn2nnc(-c3ccccc3)n2)nnc1SCC(=O)Nc1cccc(C)c1C	SR-BI DiI inh 75.8
COC(=O)COc1c(/C=C\c2nc(O)c([N+](=O)[O-])c(=O)[nH]2)cccc1OC	SR-BI DiI inh 74.9 (no result: Insulin prom up)
COC(=O)c1cc(CN2CCN(c3ccccc3)CC2)ccc1O	none (no result: Insulin prom up)
CCOc1cc(NC(=O)c2ccccn2)c(OCC)cc1NC(=O)c1ccccc1	none
COc1ccc(Nc2cc(C(=O)NC3CCCC3)c3ccccc3n2)c(OC)c1	SR-BI DiI inh 88 (no result: Insulin prom up)
CCN(CC)C(=O)C1=C(C)N(Cc2ccc(OC)cc2)C(=O)C(CC(=O)NC2CCCC2)C1 (configuration not stated)	none (no result: MIN6 prolif, SR-BI DiI inh, Calb FLC, SR-BI DiI-HDL act, Insulin prom up)
O=C(Nc1cnn(Cc2ccccc2)c1)c1cc2nc(-c3ccco3)cc(C(F)(F)F)n2n1	SR-BI DiI inh 71
Cc1ccc(C)c(NC(=O)CN(C)C(=O)c2cc3ccccc3oc2=O)c1	none (no result: Calb FLC, Insulin prom up)
O=C(C[n+]1ccccc1)N/N=C/c1ccccc1Cl	none (no result: Calb FLC, Insulin prom up)
COc1ccccc1N=Nc1ccc(O)c2ncccc12	Calb FLC 97 (no result: Insulin prom up)
CCCC(C)c1oc(=O)cc(O)c1C (configuration not stated)	none (no result: MIN6 prolif, Calb FLC, Insulin prom up)
Cc1[nH]n(-c2ccc(Br)cc2)c(=O)c1/C=N/NC(=O)c1ccccc1	SR-BI DiI inh 136 (no result: Insulin prom up)
O=S(=O)(c1ccc(Cl)s1)N1CCCc2cccc(O)c21	Calb FLC 68
Cc1ccc(N2C(=O)NC3(CCCCC3)C2=O)cc1	none
COc1ccc(OC)c(Nc2nc(-c3ccncc3)nc3ccccc23)c1	none (no result: Insulin prom up)
O=C(C[n+]1cc(-c2ccc(Cl)c(Cl)c2)n2c1CCC2)N1c2ccccc2Sc2ccccc21	Calb FLC 107
O=C(COc1ccc2c(c1)CCC2)N1CCN(c2cccc(C(F)(F)F)c2)CC1	Calb FLC 112
O=C(NC1CC1)c1[nH]c(C(F)(F)F)nc1-c1ccccc1	none (no result: MIN6 prolif, SR-BI DiI inh, Calb FLC, SR-BI DiI-HDL act, Insulin prom up)
CCn1c(Cn2nnc(-c3ccccc3)n2)nnc1SCC(=O)Nc1ccc(N(C)C)cc1	none
CC(=O)c1cccc(-c2ccnc3c2CC(C(=O)Nc2ccc(C(C)C)cc2)O3)c1 (configuration not stated)	none (no result: MIN6 prolif, SR-BI DiI inh, Calb FLC, SR-BI DiI-HDL act, Insulin prom up)
Cc1cc(S(=O)(=O)NC[C@H]2O[C@@H](n3cnc4c(N)ncnc43)[C@H](O)[C@@H]2O)c(C)s1	none (no result: Calb FLC, Insulin prom up)
COc1ccc(-c2nc(CC(=O)Nc3cccc(S(=O)(=O)NC4=NCCC4)c3)cs2)cc1	none (no result: Calb FLC, Insulin prom up)
Cc1cn(CC(=O)NCC(C)c2ccccc2)c(=O)[nH]c1=O (configuration not stated)	none (no result: MIN6 prolif, Calb FLC, Insulin prom up)
COc1cccc(/C=N/NC(=O)c2cc3cc([N+](=O)[O-])ccc3s2)c1O	SR-BI DiI inh 126 (no result: MIN6 prolif)
CC(C)CC(=O)NC(c1cccs1)c1ccc2cccnc2c1O (configuration not stated)	Calb FLC 107
CCN(C(=O)CSc1nc2cc(C(=O)OC)ccc2c(=O)n1Cc1ccco1)c1cccc(C)c1	Insulin prom up 4.5
O=C(NNC(=O)c1cccc2ccccc12)c1ccc(Cl)cc1	none (no result: MIN6 prolif, Calb FLC, Insulin prom up)
COc1ccccc1NC(=O)c1ccc(NC(=O)COC(=O)CC(NC(=O)c2ccccc2Cl)c2ccccc2)cc1 (configuration not stated)	SR-BI DiI inh 81
Cc1ccc(Nc2nc(Cl)nc(NC(C)(C)C)n2)cc1	Calb FLC 94.5 (no result: Insulin prom up)
COc1ccc(C(=O)NCC(=O)OCC(=O)Nc2ncc(Cl)cc2Cl)cc1[N+](=O)[O-]	none (no result: Calb FLC, Insulin prom up)
CCn1c(C(=O)O)c(S(=O)(=O)c2ccc(Cl)cc2)c2ccccc21	none (no result: Insulin prom up)
COc1cc(/C=N\NC(=O)CNC(=O)C2COc3ccccc3O2)ccc1O (configuration not stated)	none
COc1ccc(CCNC(=O)c2ccc(N(C)S(=O)(=O)c3ccc(C)cc3)cc2)cc1OC	SR-BI DiI inh 74
Oc1c(Cl)cc(Cl)c2cccnc12	Calb FLC inconclusive (no result: MIN6 prolif, Insulin prom up)
Cc1cc(=O)oc2c1ccc1oc(/C(=N/O)c3ccccc3)c(C)c12	SR-BI DiI-HDL act 516
CCOC(=O)[C@]12CCCC=C1N(Cc1ccc3c(c1)OCO3)C(=O)[C@H](CC(=O)N1CCCCC1)C2	none (no result: MIN6 prolif, SR-BI DiI inh, Calb FLC, SR-BI DiI-HDL act, Insulin prom up)
CC1CC(C)CN(C(=O)CNS(=O)(=O)c2ccc(Br)s2)C1 (configuration not stated)	none
CCOc1cc(NC(=S)NC)c(OCC)cc1NC(=O)c1ccc(OC)cc1	SR-BI DiI inh 82
OC[C@@H]1CN(Cc2ccc3c(c2)OCO3)C[C@H](n2cnc3c(N4CCN(c5ccccc5)CC4)ncnc32)O1	none (no result: MIN6 prolif, SR-BI DiI inh, Calb FLC, SR-BI DiI-HDL act, Insulin prom up)
COc1ccc(S(=O)(=O)N(C)C[C@@H]2OCCCC[C@@H](C)Oc3ccc(NS(=O)(=O)c4cccs4)cc3C(=O)N([C@H](C)CO)C[C@@H]2C)cc1	none (no result: MIN6 prolif, SR-BI DiI inh, Calb FLC, SR-BI DiI-HDL act, Insulin prom up)
CC(=O)N/N=C(\C)c1ccc2c(c1)OCCO2	none
Cc1ccc(S(=O)(=O)c2cccc(S(=O)(=O)N3CCOCC3)c2)cc1S(=O)(=O)N1CCOCC1	none
Fc1cccc(NC(=S)NCc2ccc(Cl)cc2)c1	none
COc1ccc(C(=O)Nc2cccc(-c3ccc(N4CCOCC4)nn3)c2)cc1OC	SR-BI DiI inh 75 (no result: Insulin prom up)
Cc1[nH]nc(C(=O)NN=Cc2ccccc2Cl)c1N=NN(C)C	none (no result: MIN6 prolif, Calb FLC, Insulin prom up)
CCN(CC)c1ccc(/C=N/NC(=O)CNC(=O)C2COc3ccccc3O2)c(O)c1 (configuration not stated)	Calb FLC 89 (no result: Insulin prom up)
O=C(O)c1ccc(-c2nc(-c3ccc(Cl)cc3)cs2)cc1	Calb FLC 91.0 (no result: MIN6 prolif)
C/C(=N\NC(=S)Nc1cc(S(=O)(=O)N2CCOCC2)ccc1Cl)c1ccc(N2CCOCC2)cc1	SR-BI DiI inh 102
CC(=O)c1sc(N/N=C/c2cccc(O)c2)nc1C	none (no result: SR-BI DiI inh, SR-BI DiI-HDL act)
